The text below walks through data of ChEMBL document CHEMBL1800056, “Discovery of 2-(6-{[(6-fluoroquinolin-2-yl)methyl]amino}bicyclo[3.1.0]hex-3-yl)-N-hydroxypyrimidine-5-carboxamide (CHR-3996), a class I selective orally active histone deacetylase inhibitor” (J Med Chem, 2010).

Data set [1] deals with Cytochrome P450 3A4 (Homo sapiens, UniProt P08684). The experiment in a line: Inhibition of CYP3A4 at < 10 uM. It counts as ADME.
Data set [2] in a line: Ratio of drug level in spleen to plasma of CrTac:NCr-Fox1(nu) athymic mouse at 50 mg/kg, po administered daily for 16 days. It counts as ADME, organism-based. Details: dose 50 mg/kg, route oral. In outline:
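Female CrTac:NCr-Fox1(nu) athymic mice, 6-8 weeks old, inoculated bilaterally sc with 2 million HCT116 colon carcinoma cells. Dosing at 50 mg/kg po daily in 10% DMSO-saline started on day 6 (tumors approx. 5 mm diameter). Controls received vehicle alone. On day 16, plasma, spleen and tumor were collected and frozen for PK assays of drug levels.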

In data set [3] the test system is Mus musculus. The experiment in a line: In-vivo inhibition of HDAC1 in human HCT116 cells xenografted CrTac:NCr-Fox1 nude mouse assessed as histone acetylation at 50 mg/kg, po administered daily for 16 days measured after hrs by Western blot analysis relative to control. The data set is classed as functional, organism-based. Further details: dose 50 mg/kg. As to conditions: HCT-116. In outline:
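Female CrTac:NCr-Fox1(nu) mice, 6-8 weeks old, bearing bilateral sc HCT116 tumors (2 million cells). Daily oral 50 mg/kg in 10% DMSO-saline from day 6 (tumors ~5 mm) to day 16; vehicle controls. Tumor lysates taken 0.5, 1.0 and 4 h after the last dose. Western blot for acetylated histone H3 or α-tubulin, normalized to GAPDH.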

In data set [4] the test system is HCT-116. The experiment in a line: Cell cycle arrest in human HCT116 cells assessed as accumulation at G1 phase at 300 nM after 15 hrs by propidium iodide staining based flow cytometric analysis. It counts as functional. On the technique in general: Flow cytometry measures light scatter and fluorescence of single cells or particles in a stream.
Data set [5] deals with Cytochrome P450 2D6 (Homo sapiens, UniProt P10635). The experiment in a line: Inhibition of CYP2D6. It counts as ADME.
Chain of Cytochrome P450 2D6 (P10635 whole entry): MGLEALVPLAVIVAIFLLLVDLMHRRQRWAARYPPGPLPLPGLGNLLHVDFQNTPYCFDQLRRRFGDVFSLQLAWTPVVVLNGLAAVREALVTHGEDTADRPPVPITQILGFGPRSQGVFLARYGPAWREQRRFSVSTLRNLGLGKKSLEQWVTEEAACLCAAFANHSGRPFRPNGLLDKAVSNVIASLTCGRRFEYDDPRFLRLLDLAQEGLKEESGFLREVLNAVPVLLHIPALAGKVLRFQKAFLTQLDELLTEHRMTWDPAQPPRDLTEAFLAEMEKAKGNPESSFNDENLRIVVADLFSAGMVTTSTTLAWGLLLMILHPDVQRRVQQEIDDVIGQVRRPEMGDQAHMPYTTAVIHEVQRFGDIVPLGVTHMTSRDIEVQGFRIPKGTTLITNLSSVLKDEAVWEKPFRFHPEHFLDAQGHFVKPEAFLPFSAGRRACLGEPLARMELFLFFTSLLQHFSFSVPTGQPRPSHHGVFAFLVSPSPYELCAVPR
The subject of data set [6] is A2780. The experiment in a line: Antiproliferative activity against human A2780 cells after 72 hrs by WST-1 assay. It counts as functional. As to conditions: Homo sapiens, A2780, 72 h. An outline of the steps:
(§1)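 Cells seeded at (1-5) × 10³/well in serum-containing medium for 24 h at 37 °C, 5% CO₂. Inhibitor added at 0.6-10000 nM for 72 h, with WST-1 pulse over the final 4 h. Formazan read at 450 nm (reference 650 nm). Expressed as % inhibition of vehicle response; GI50 is the concentration inhibiting 50% of vehicle response; n = 6 replicates.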
On the technique in general: Tetrazolium assays rely on reduction of a dye to a coloured formazan, in cell work by metabolically active cells.

In data set [7] the test system is Mus musculus. Description: Toxicity in human HCT116 cells xenografted CrTac:NCr-Fox1 nude mouse at 50 mg/kg, po administered daily for 16 days. It counts as organism-based, HCT-116. Further details: dose 50 mg/kg, route oral. The settings on record: in vivo, 384 h. In outline: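 Female CrTac:NCr-Fox1(nu) athymic mice, 6-8 weeks old, given bilateral sc HCT116 implants (2 million cells). Oral dosing at 50 mg/kg in 10% DMSO-saline, once daily from day 6 (tumors ~5 mm mean diameter) until day 16. Controls received vehicle. Tumor size and body weight recorded three times weekly.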
For orientation: Xenograft models place foreign cells or tissue in a host animal.

Data set [8] in a line: Drug level in tumor of BALB/c mouse at 75 mg/kg, po administered daily for 14 days. The settings on record: read-out: Drug uptake. It counts as ADME, organism-based, Neoplasm. Further details: dose 75 mg/kg, route oral. An outline of the steps:
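HCT116 xenografts in female nude BALB/c mice, run at EpiStem. Oral daily dosing for 14 days in 5% DMSO-saline at 50 or 75 mg/kg. Tumor volume measured relative to start; drug concentrations in tumor and plasma measured.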

Data set [9] concerns the target Histone deacetylase 3 (Homo sapiens, UniProt O15379). The experiment in a line: Inhibition of human recombinant HDAC3 using fluor de Lys as substrate by fluorometric analysis.
For data set [10], the system named is HuT78. The experiment in a line: Ratio of GI50 for SAHA to compound for human HUT78 cells after 72 hrs by WST-1 assay. It counts as functional. In outline: (§2)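 Cells seeded at (1-5) × 10³/well in serum-containing medium and grown 24 h at 37 °C, 5% CO₂. They were then exposed for 72 h to HDAC inhibitor (0.6-10000 nM), with SAHA run alongside in the same panel. WST-1 was added for the final 4 h and read at 450 nm (650 nm reference). GI50 taken as 50% inhibition of the vehicle response, n = 6.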

Data set [11] in a line: Half life in dog at 10 mg/kg, po. The data set is classed as ADME, organism-based, Canis lupus familiaris. Details: dose 10 mg/kg, route oral. The settings on record: in vivo. An outline of the steps: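 Dog single dose: iv 1 mg/kg in 5% DMSO-HPβC (11.25% w/v); po 10 mg/kg in 5% DMSO-saline. AUC0-t in ng h/mL, clearance in (mL/min)/kg, t1/2 in h, F in %.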
Data set [12] relates to HCT-116. The experiment in a line: Ratio of GI50 for SAHA to compound for human HCT116 cells after 72 hrs by WST-1 assay. The data set is classed as functional. In outline: as §2
For data set [13], the system named is LoVo. Description: Ratio of GI50 for SAHA to compound for human LoVo cells after 72 hrs by WST-1 assay. The data set is classed as functional. An outline of the steps:
as §2

The test system of data set [14] is COR-L23. The experiment in a line: Ratio of GI50 for SAHA to compound for doxorubicin-resistant human COR-L23 cells after 72 hrs by WST-1 assay. It counts as functional. An outline of the steps: as §2
Data set [15] deals with HepG2. Description: Ratio of GI50 for SAHA to compound for human HepG2 cells after 72 hrs by WST-1 assay. The data set is classed as functional. An outline of the steps:
as §2

The subject of data set [16] is LoVo. The experiment in a line: Antitumor activity against human LoVo cells xenografted in nude BALB/c mouse assessed as reduction in tumor volume at 50 mg/kg, po administered QD for 19 days. It counts as functional, organism-based. Details: dose 50 mg/kg. An outline of the steps:
(§3)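 LoVo colorectal xenograft grown subcutaneously in female BALB/c nude mice, run at EpiStem. Compound given orally daily at 25 or 50 mg/kg; tumor volume followed.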

Data set [17] is described as follows: Half life in rat at 10 mg/kg, po. The data set is classed as ADME, organism-based. Details: dose 10 mg/kg, route oral. The settings on record: in vivo. An outline of the steps: (§4)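 Rat single dose, iv 1 mg/kg or po 10 mg/kg, both in 1% DMSO-HPβC (11.25% w/v). AUC0-t in ng h/mL, clearance in (mL/min)/kg, t1/2 in h, F in %.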
In data set [18] the test system is LoVo. The experiment in a line: Antitumor activity against human LoVo cells xenografted in nude BALB/c mouse assessed as reduction in tumor volume at 25 mg/kg, po administered QD for 19 days. The data set is classed as functional, organism-based. Details: dose 25 mg/kg. An outline of the steps: as §3
Data set [19] deals with U-937. The experiment in a line: Ratio of GI50 for SAHA to compound for human U937 cells after 72 hrs by WST-1 assay. The data set is classed as functional. An outline of the steps:
as §2

For data set [20], the system named is MOLT-4. Description: Ratio of GI50 for SAHA to compound for human MOLT4 cells after 72 hrs by WST-1 assay. The data set is classed as functional. In outline:
as §2

Data set [21] in a line: Clearance in rat at 1 mg/kg, iv. The data set is classed as ADME, organism-based. Further details: dose 1 mg/kg, route intravenous. As to conditions: in vivo. In outline: as §4
Data set [22] is described as follows: Aqueous solubility of the compound in PBS at pH 7.4. It counts as physicochemical.
Data set [23] relates to A549. The experiment in a line: Ratio of GI50 for SAHA to compound for human A549 cells after 72 hrs by WST-1 assay. It counts as functional. An outline of the steps: as §2
The test system of data set [24] is PC-3. Description: Ratio of GI50 for SAHA to compound for human PC3 cells after 72 hrs by WST-1 assay. It counts as functional. In outline:
as §2

The test system of data set [25] is DU-145. Description: Ratio of GI50 for SAHA to compound for human DU145 cells after 72 hrs by WST-1 assay. It counts as functional. An outline of the steps:
as §2

Data set [26] concerns COR-L23. The experiment in a line: Ratio of GI50 for SAHA to compound for human COR-L23 cells after 72 hrs by WST-1 assay. It counts as functional. An outline of the steps:
as §2

The subject of data set [27] is MIA PaCa-2. The experiment in a line: Ratio of GI50 for SAHA to compound for human MIAPaCa2 cells after 72 hrs by WST-1 assay. It counts as functional. In outline: as §2
A short description of data set [28]: Antiproliferative activity against human […] cells after 72 hrs by WST-1 assay. The data set is classed as functional. The settings on record: Homo sapiens, MCR5-SV2, 72 h. An outline of the steps:
as §1

Structures are written as SMILES. ≈ marks a conversion by molar mass, not a printed value. Calls of active or inactive are those of the source. No cut-off for these calls is given here. Where only a bound is given, the exact number is not on record here.

Chain of Cytochrome P450 3A4 (P08684 whole entry): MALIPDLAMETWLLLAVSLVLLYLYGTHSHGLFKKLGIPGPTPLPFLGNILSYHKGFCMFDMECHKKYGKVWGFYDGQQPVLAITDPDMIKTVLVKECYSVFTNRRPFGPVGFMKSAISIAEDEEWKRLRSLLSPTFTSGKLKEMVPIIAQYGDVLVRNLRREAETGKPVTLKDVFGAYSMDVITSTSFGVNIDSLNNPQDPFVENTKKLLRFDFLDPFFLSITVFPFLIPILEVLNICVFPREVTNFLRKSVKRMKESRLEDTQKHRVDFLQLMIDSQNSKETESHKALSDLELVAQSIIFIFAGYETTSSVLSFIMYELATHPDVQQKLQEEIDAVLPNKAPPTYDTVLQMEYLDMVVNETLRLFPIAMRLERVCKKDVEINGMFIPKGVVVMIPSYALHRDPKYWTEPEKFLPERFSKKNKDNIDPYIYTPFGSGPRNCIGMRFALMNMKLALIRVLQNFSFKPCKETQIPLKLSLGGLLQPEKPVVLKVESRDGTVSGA
Chain of Histone deacetylase 3 (O15379 whole entry): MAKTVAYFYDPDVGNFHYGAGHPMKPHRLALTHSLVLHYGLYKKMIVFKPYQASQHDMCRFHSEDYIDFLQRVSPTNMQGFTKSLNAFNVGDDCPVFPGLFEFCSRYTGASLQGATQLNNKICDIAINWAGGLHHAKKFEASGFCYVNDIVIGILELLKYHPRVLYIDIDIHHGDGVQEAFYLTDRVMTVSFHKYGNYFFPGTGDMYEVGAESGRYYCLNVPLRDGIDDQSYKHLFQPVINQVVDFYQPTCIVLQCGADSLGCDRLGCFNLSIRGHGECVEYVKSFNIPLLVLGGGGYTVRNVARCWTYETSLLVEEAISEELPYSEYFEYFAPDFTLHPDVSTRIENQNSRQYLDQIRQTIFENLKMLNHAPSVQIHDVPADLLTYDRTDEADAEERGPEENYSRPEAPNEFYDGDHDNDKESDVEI

The term Kp denotes tissue or fluid exposure divided by exposure in the circulation. A word on the IC50: it is the concentration that gives 50% inhibition. One may read the GI50 as the concentration giving 50% growth inhibition. Read a high GI50 as lower sensitivity of the cells. On to `O=C(NO)c1cnc(N2C[C@@H]3[C@H](C2)[C@H]3NCc2ccc(Cl)cc2)nc1`, for which the “inhibition (INH)” value in data set [1] is listed as “Not Active”. For the same compound, the partition ratio (Kp) at 384 h in [2] is 4. Moreover, in data set [3], the inhibition result was “Active”. The Activity is 33% in data set [4] and “Non-toxic” in data set [7]. Besides, the half-inhibitory concentration (IC50) in data set [5] was found to be 10000 nM; in data set [9], 10 nM. Moreover, in data set [6], the 50% growth inhibitory concentration (GI50) amounted to 410 nM. Also, the concentration at 336 h in data set [8] came out at 28 ng/mL.

One may read the half-life as the time in which the quantity being followed falls by half. A high value points to slow loss. Broadly, the clearance is a measure of how efficiently the substance is removed, as volume per time. One may read the solubility as the concentration that dissolves in the medium under given conditions. High values mean much dissolved substance, low ones little dissolved substance. As for `O=C(NO)c1cnc(N2C[C@@H]3[C@H](C2)[C@H]3NCc2ccc3cc(F)ccc3n2)nc1` [NANATINOSTAT], in data set [1], the “inhibition (INH)” value is on record as “Not Active”. In addition, the RatioGI50 in [10] worked out at 9.5; in data set [12], 10.3; in data set [13], 12.1; in data set [14], 5; in [15], 20; in [19], 8.7. For the same compound, the RatioGI50 in data set [20] turned out to be 21.6; in data set [23], 22.8; in [24] it was 12.5; in data set [25], 21.9; in data set [26], 10.5; in [27], 12.5. The figures for the half-life in data set [11] and in data set [17] were 0.9 h and 5.2 h, respectively. In data set [4], the Activity was found to be 21%. For the same compound, the outcome in data set [16] and in data set [18] was Active. For the same compound, the IC50 in data set [5] was more than 50000 nM; in [9], 7 nM. Besides, the values for the GI50 in data set [6] and in data set [28] were 210 nM and 110 nM, respectively. In addition, the clearance in [21] was determined as 134 mL/min/kg. Besides, the solubility in data set [22] is 1 µg/mL (≈ 2.54 µM).
